H9c2 TAG inh: triacylglycerol accumulation inhibition | H9c2 cells, Nile Red lipid (TAG) fluorescence; cells loaded with 200 µM oleic acid | inhibition, % at 12.5 µM | 230,000 tested, 0.66% active | AID 651582;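 active = pattern-corrected inhibition of lipid staining of at least 50% with the nuclear-stain viability signal not falling by more than 50%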;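 also: 0% = DMSO wells and 100% = triacsin C control wells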
Efflux pump inh: antifungal efflux pump inhibition, Nile Red retention. AID 485275. S. cerevisiae Candida pump triplex. inhibition, % at 10 µM. 330,000 tested, 0.44% active;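 active = plate passing quality check with inhibition over a set limit, or well fluorescence over plate mean plus 4 SD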;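 also: Nile Red retained in pooled yeast measured as flow cytometry median fluorescence; 0% = buffer negative control and 100% = Enniatin B positive control; higher means more Nile Red kept so more efflux inhibition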
SMARCA2 activ: activators of SMARCA2 function. MG213 cells, MMTV-luciferase reporter, dexamethasone, overnight. activation, % at 9.1 µM. 370,000 tested, 1% active. AID 652017; in the data active = activation above about 7.8%;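 also: 0% = vehicle wells and 100% = reference activator wells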
TbMetRS inhib: blocks T. brucei methionyl-tRNA synthetase activity. purified T. brucei MetRS, ATP depletion, Kinase-Glo luminescence. 360,000 tested, 0.4% active. AID 624268. inhibition, % at 11.9 µM;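 active = inhibition above a per-plate cutoff of the control wells' mean inhibition plus 3 SD, cut at about 5.5% in these data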;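 also: 0% = DMSO wells median and 100% = median of wells with control inhibitor compound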
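Test system – parasite MetRS enzyme · Reagent – substrates ATP, L-methionine and bulk Escherichia coli tRNA · Doses – 11.9 µM compound single dose, 0.9% DMSO · Times – 15 min enzyme-compound preincubation, 2 h reaction, 10 min detection, 25 °C · Signal – Kinase-Glo luminescence, ATP depletion format · Controls – DMSO-only wells as low control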
AHR activator: activators of human aryl hydrocarbon receptor; P35869; AHR-responsive luciferase reporter cells, luminescence; activation, % at 5 µM; 320,000 tested, 2.5% active; AID 2796; in the data active = activation above about 47%;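 also: 0% = vehicle wells and 100% = reference agonist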
Target sequence (P35869 whole entry, looked up): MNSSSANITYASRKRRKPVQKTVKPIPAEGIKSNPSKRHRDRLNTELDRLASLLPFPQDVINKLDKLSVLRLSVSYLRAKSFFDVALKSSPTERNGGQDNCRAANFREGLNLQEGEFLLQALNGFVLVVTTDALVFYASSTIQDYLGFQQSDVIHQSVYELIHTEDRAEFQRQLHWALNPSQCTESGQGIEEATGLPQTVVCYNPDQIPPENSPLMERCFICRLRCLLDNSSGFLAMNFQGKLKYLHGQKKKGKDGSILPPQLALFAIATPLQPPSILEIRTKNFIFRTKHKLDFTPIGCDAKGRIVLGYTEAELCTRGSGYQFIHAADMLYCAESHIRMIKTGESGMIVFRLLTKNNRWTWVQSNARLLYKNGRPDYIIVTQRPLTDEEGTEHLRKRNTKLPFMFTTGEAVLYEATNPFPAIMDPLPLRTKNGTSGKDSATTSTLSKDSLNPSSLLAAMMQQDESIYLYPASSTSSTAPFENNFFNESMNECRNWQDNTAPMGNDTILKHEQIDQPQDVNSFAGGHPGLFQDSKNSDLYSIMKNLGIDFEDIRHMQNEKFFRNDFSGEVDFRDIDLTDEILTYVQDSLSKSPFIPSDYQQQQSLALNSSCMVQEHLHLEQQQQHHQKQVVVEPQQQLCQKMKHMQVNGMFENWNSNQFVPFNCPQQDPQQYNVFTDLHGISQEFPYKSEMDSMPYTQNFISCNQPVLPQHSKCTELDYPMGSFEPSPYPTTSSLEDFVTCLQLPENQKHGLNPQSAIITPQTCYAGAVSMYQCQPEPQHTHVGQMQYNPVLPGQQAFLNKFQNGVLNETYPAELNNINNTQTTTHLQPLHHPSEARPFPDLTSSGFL
SMARCA2 act conf: confirmation of SMARCA2 (BRM) function activators. AID 652260. MG213 cells, MMTV-luciferase with dexamethasone, luminescence, overnight; MG213 cells expressing E1A, Rb sequestered; DMSO wells 0%, reference activator 100%. shares compounds with SMARCA2 activ. 3,500 tested, 30% active. activation, % at 9.1 µM;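 active = activation above its plate's cutoff, the mean activation of tested wells plus 3 SD, cut at about 7.9% in these data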
GAL4-VP16 Luc: GAL4-VP16 reporter activation counter-screen; shares compounds with SMARCA2 activ; HEK293 GAL4-VP16 pG5luc reporter, luciferase luminescence; scaled: DMSO wells 0%, SAHA wells 100%; activation, % at 9.1 µM; 3,500 tested, 41% active; AID 686939;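 active = activation above the solvent-only control well mean plus 3 SD, averaged across control plates, cut at about 5.2% in these data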
Starred values were filed as active, the others as inactive; x = not tested or not shown; ! = not confirmed by another sample. Rows were chosen to be rich in hits. Some 4.1% of all compounds tested hit in one or more screens of this group.

SMILES	H9c2 TAG inh	Efflux pump inh	SMARCA2 activ	TbMetRS inhib	AHR activator	SMARCA2 act conf	GAL4-VP16 Luc
C=CCN1[C@H](Cc2ccccc2)COc2cccc(N3CCSCC3)c2S1(=O)=O	x	x	0	x	x	x	x
Cc1ccc(N2C(=O)C3Sc4[nH]c(=O)sc4C(c4ccccc4)C3C2=O)cc1 (stereo not drawn)	3	0	0	0	3	x	x
CCN(CC)CCNC(=O)c1ccc2c(c1NCCO)C(=O)c1ccccc1C2=O	118	0	-15	0	-12	x	x
Cc1ccc(-n2ncc3c2ncn2c(C)nnc32)cc1C	x	0	9.0*	0	3	6	10*
O=C(NCCNC(=O)c1ccccc1O)c1ccccc1O	-3	0	0	2	0	x	x
CCC1(c2ccc(Cl)cc2)NC(=S)N(c2ccc(C)cc2)N1 (stereo not drawn)	x	0	9.3*	-1	17	1	3
CCCc1ccc(OCc2ccc(C(=O)N/N=C/c3cccnc3)o2)cc1	1	-2	11*	0	x	6	18*
Cn1c(O)c(N=NC(=O)c2cc(-c3cccs3)nc3ccccc23)c2ccccc21	x	0	1	0	17	x	x
COCC(=O)Nc1c(C(=O)Nc2cccc(OC)c2)oc2ccccc12	x	0	10*	-1	70*	12*	6.2*
COC(=O)c1cccc(NC(=O)Cn2cnc3ccccc3c2=O)c1	x	0	13*	0	-1	-5	-3
N=c1oc2cc(O)ccc2cc1C(=O)Nc1ccc(F)cc1	x	0	11*	-2	4	4	6.7*
NC(=O)c1sc2nc3c(cc2c1N)CCCCCC3	1	0	11*	0	6	0	2
CC(C)c1ccc(/C=N/NC(=O)c2c(Cl)cnn2C)cc1	x	-6	11*	-1	12	15*	4
COC(=O)C[C@H]1CC[C@@H]2[C@H](COc3ccc(NS(C)(=O)=O)cc3C(=O)N2C)O1	x	x	-2	x	x	x	x
O=C(CSc1nnc(NC2CC2)s1)c1ccc[nH]1	-20	0	12*	0	13	10*	7.3*
COc1ccccc1C(=O)OCCc1ccccc1	-3	x	11*	0	x	7	6.5*
Cn1c(C(=O)Nc2ccccc2)cc2sccc21	-1	0	9.2*	0	56*	8.7*	7.2*
Cc1ccc(CNC(=O)c2ccc(N3CCC4(CC3)CC(c3ccccc3)=NO4)c(NC(=O)c3ccccc3)c2)cc1	6	0	3	0	0	x	x
CC1CCc2onc(C(=O)O)c2C1 (stereo not drawn)	12	0	-1	0	0	x	x
COc1cccc(-c2cnc(C(O)c3ccccc3)[nH]2)c1 (stereo not drawn)	-9	x	9.2*	0	x	-2	8.7*
Cc1ccc(NC(=S)N/C(=N/S(=O)(=O)c2ccccc2)c2ccccc2)cc1	1	0	9.7*!	0	-2	6	5.8*
C[C@H](O)[C@@H]1CN2CCc3c([nH]c4ccccc34)[C@@H]2C[C@@H]1N(C)C(=O)Nc1cccc2ccccc12	x	x	-4	0	x	x	x
Nc1nc2c(C(=O)N3CCOCC3)nnn2c2ccccc12	10	0	11*	3	15	6	9.1*
C[C@H](CO)N1C[C@H](C)[C@H](CN(C)C(=O)C2CCCCC2)OCc2cnnn2CCCC1=O	x	x	4	x	x	x	x
COc1ccc(-c2cc(=O)c3ccccc3s2)cc1	x	0	8.8*	-1	94*	4	9.7*
SMILES	H9c2 TAG inh	Efflux pump inh	SMARCA2 activ	TbMetRS inhib	AHR activator	SMARCA2 act conf	GAL4-VP16 Luc
COc1ccc(-n2c(CN3CCC(C(N)=O)CC3)nc3ccc([N+](=O)[O-])cc3c2=O)c(OC)c1	12	0	8.0*	0	19	1	1
CC1CCCCC1NC(=O)C(Cc1ccccc1)NS(=O)(=O)c1cccs1 (stereo not drawn)	x	0	8.7*	-1	-1	3	0
CCOn1c(=O)c(-c2ccccc2)[n+]([O-])c2ccccc21	x	0	-2	2	3	x	x
COc1ccccc1C(=O)NC1CCCCN(Cc2ccc(Cl)cc2)C1=O (stereo not drawn)	x	x	-2	x	x	x	x
C=CCN(CC#Cc1ccccc1)CC1CC1	x	x	-4	x	x	x	x
O=C(Cc1ccccc1)Nc1ccc(F)cc1	x	0	-2	-1	6	x	x
CC(=O)CC[C@@H]1CC[C@]2(CCCN(S(C)(=O)=O)C2)O1	x	x	-1	x	x	x	x
